Reference: ChEMBL document CHEMBL4014315 (J Med Chem, 2017)
The source made the active and inactive calls. The calls are words filed in the database; no cut-off is given here.

Columns and labels:
ABCC1 = ABCC1 (Homo sapiens, UniProt P33527); assay: Inhibition of ABCC1 in human H69AR cells assessed as reduction in calcein AM levels at 10 uM preincubated for 30 mins followed by calcein AM addition measured immediately at 60 sec time interval for 60 mins by fluorescence assay relative to Cyclosporine A; assay type: cell-based; details: probe calcein AM
ABCC1, sequence (P33527 whole entry): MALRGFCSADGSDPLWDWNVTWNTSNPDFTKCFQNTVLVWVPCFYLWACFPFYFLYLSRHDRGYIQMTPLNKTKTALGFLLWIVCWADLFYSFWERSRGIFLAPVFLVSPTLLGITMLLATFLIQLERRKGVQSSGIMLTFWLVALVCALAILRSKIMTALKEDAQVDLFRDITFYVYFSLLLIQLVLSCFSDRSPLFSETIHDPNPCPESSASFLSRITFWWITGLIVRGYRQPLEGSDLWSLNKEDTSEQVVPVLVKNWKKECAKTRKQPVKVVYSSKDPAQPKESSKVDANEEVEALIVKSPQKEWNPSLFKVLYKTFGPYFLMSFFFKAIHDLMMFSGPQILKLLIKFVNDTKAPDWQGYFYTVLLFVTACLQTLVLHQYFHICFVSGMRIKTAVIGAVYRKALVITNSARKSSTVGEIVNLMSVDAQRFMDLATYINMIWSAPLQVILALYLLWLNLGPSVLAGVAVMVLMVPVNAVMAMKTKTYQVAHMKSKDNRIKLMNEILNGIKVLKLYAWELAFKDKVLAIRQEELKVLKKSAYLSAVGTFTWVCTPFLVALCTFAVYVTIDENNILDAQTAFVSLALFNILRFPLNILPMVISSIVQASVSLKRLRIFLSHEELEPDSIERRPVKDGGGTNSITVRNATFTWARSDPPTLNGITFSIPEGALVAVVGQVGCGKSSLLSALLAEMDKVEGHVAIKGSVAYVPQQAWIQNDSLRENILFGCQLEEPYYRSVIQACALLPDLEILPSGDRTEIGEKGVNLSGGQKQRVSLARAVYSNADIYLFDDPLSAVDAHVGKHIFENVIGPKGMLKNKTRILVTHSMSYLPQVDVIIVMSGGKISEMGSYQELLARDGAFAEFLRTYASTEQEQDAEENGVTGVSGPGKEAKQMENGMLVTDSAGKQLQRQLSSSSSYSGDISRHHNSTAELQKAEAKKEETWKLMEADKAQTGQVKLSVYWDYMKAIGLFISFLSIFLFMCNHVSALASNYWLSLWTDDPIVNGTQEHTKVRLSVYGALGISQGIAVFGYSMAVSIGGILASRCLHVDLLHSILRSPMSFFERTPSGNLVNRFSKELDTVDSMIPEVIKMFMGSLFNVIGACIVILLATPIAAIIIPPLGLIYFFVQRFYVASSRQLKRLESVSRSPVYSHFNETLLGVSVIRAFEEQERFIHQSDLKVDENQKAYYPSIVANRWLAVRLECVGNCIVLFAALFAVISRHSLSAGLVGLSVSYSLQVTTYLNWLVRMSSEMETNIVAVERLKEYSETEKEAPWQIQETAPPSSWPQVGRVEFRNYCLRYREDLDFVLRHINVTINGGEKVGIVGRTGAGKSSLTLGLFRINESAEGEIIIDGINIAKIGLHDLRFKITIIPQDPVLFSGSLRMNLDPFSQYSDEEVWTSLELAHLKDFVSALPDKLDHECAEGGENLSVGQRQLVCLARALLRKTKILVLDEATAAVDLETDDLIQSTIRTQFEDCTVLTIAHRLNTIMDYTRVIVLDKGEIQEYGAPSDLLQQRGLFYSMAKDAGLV
Summary of the method: (§1)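 Calcein AM assay in A2780adr cells (ABCB1 overexpressing) and H69AR cells (ABCC1 overexpressing). Compounds were screened at 10 µM, with inhibition relative to cyclosporine A as the total-inhibition control.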

[1] = target: T1, Broad substrate specificity ATP-binding cassette transporter ABCG2 (Homo sapiens, UniProt Q9UNQ0); assay: Activation of ABCG2 (unknown origin) ATPase activity expressed in baculovirus infected high five cell membranes by ascorbic acid/ammonia molybdate reaction-based colorimetric analysis; details: read-out: EC50
T1 sequence (Q9UNQ0 whole entry): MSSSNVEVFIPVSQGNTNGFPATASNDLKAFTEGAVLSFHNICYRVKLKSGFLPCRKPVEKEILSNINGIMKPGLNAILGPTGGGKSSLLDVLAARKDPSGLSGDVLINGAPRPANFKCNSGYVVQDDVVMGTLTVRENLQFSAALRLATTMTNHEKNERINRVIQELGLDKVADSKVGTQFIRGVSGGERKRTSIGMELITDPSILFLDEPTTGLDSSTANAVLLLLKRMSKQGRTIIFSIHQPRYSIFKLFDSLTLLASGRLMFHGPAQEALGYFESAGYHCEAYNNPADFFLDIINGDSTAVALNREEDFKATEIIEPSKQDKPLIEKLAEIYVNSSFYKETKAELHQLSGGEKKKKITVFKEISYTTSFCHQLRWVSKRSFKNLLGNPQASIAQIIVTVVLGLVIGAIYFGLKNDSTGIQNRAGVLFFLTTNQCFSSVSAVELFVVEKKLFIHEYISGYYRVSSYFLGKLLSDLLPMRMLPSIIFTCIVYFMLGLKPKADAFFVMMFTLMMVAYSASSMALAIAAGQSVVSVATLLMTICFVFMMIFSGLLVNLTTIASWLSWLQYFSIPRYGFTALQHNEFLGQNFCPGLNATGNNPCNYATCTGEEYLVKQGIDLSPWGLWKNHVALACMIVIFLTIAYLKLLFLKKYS
Summary of the method: (§2)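 Colorimetric ATPase assay of ABCG2 membranes; activity expressed relative to control. Where data were biphasic, a combined increasing plus decreasing logistic equation with the Hill coefficient fixed at one was fitted, giving an activating and an inactivating K.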

ABCG2 [2] = target: T2, ABCG2 (Homo sapiens, UniProt Q9UNQ0); assay: Activation of ABCG2 (unknown origin) ATPase activity expressed in baculovirus infected high five cell membranes assessed as protein Vmax by ascorbic acid/ammonia molybdate reaction-based colorimetric analysis relative to basal control; details: read-out: Vmax; summary of the method: as §2
T2 sequence (Q9UNQ0 whole entry): T1 sequence (Q9UNQ0 whole entry)

ABCG2 [3] = target: T2, ABCG2; assay: Inhibition of recombinant human GFP-fused ABCG2 expressed in MDCK2 cells assessed as reduction in Hoechst 33342 efflux at […] preincubated for 30 mins followed by Hoechst 33342 addition measured immediately at 60 sec time interval for 120 mins by fluorescence assay relative to Ko143; assay type: cell-based; details: MDCK2 cells expressing recombinant GFP-fused human ABCG2, probe Hoechst 33342, read-out: Imax
[4] = target: T1, Broad substrate specificity ATP-binding cassette transporter ABCG2; assay: Inhibition of recombinant human GFP-fused ABCG2 expressed in MDCK2 cells assessed as reduction in Hoechst 33342 efflux preincubated for 30 mins followed by Hoechst 33342 addition measured immediately at 60 sec time interval for 120 mins by fluorescence assay; assay type: cell-based
Summary of the method: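 Hoechst 33342 accumulation assay: the dye is an ABCG2 substrate whose fluorescence rises when bound to DNA or embedded in membrane. Intracellular accumulation serves as the read-out of transporter inhibition.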

ABCB1 = ABCB1 (Homo sapiens, UniProt P08183); assay: Inhibition of ABCB1 in human A2780adr cells assessed as reduction in calcein AM levels at 10 uM preincubated for 30 mins followed by calcein AM addition measured immediately at 60 sec time interval for 60 mins by fluorescence assay relative to Cyclosporine A; assay type: cell-based; details: probe calcein AM; summary of the method: as §1
ABCB1, sequence (P08183 whole entry, the tested form may be a part): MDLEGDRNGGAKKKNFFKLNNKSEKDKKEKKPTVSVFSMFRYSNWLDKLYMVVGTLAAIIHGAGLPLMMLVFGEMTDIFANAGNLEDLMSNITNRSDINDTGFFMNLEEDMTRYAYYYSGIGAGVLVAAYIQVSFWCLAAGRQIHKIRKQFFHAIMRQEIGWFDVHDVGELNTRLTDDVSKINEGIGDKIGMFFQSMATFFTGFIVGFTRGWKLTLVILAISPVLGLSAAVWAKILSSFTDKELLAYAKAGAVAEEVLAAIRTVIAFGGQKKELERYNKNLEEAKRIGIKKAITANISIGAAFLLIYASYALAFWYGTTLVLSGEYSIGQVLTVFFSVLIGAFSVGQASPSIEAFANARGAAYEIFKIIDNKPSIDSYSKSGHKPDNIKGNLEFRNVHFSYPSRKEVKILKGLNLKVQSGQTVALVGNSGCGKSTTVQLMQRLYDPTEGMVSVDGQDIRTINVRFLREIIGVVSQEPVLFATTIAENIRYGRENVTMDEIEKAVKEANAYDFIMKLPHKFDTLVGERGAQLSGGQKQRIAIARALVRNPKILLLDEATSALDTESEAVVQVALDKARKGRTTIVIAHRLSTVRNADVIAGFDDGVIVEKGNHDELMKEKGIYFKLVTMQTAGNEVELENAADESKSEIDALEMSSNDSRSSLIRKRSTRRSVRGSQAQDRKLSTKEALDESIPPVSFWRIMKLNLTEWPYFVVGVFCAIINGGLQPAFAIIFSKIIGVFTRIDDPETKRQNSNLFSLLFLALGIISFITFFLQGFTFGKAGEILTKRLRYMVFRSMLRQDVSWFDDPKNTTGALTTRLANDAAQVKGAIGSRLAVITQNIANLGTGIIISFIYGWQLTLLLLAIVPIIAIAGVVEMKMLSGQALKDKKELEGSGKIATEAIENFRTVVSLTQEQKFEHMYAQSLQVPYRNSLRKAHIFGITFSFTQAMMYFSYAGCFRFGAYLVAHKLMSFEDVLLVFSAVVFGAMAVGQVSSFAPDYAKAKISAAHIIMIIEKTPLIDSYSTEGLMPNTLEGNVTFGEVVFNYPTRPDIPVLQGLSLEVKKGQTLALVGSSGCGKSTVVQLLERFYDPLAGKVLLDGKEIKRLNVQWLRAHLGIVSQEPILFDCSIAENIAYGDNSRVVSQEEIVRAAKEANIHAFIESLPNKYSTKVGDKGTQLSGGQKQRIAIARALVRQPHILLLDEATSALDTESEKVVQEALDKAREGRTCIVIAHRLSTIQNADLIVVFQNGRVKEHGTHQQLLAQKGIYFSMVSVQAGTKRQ

[5] = target: T1, Broad substrate specificity ATP-binding cassette transporter ABCG2; assay: Competitive inhibition of recombinant human GFP-fused ABCG2 expressed in MDCK2 cells up to 1000 nM preincubated for 30 mins followed by varying levels of Hoechst 33342 addition measured immediately at 60 sec time interval for 120 mins by Cornish-Bowden plot analysis; assay type: cell-based; details: 2 h
Summary of the method: (§3)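 Kinetics were run with Hoechst 33342 as the fluorescent ABCG2 substrate at varying levels, combined with several modulator concentrations. Data were analysed by double-reciprocal Lineweaver-Burk, half-reciprocal Hanes-Woolf and Cornish-Bowden direct linear plots. Changes in Vmax and KM with modulator concentration defined the mode: competitive, non-competitive or mixed type.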

[6] = target: T1, Broad substrate specificity ATP-binding cassette transporter ABCG2; assay: Competitive inhibition of recombinant human GFP-fused ABCG2 expressed in MDCK2 cells up to 5620 nM preincubated for 30 mins followed by varying levels of Hoechst 33342 addition measured immediately at 60 sec time interval for 120 mins by Lineweaver-Burk plot analysis; assay type: cell-based; details: 2 h; summary of the method: as §3
[7] = target: T1, Broad substrate specificity ATP-binding cassette transporter ABCG2; assay: Competitive inhibition of recombinant human GFP-fused ABCG2 expressed in MDCK2 cells up to 5620 nM preincubated for 30 mins followed by varying levels of Hoechst 33342 addition measured immediately at 60 sec time interval for 120 mins by Hanes-Woolf plot analysis; assay type: cell-based; details: 2 h; summary of the method: as §3
[8] = target: ATP-dependent translocase ABCB1 (Homo sapiens, UniProt P08183); assay: Inhibition of ABCB1 in human A2780adr cells assessed as reduction in calcein AM levels preincubated for 30 mins followed by calcein AM addition measured immediately at 60 sec time interval for 60 mins by fluorescence assay; assay type: cell-based; summary of the method: as §1
ATP-dependent translocase ABCB1, sequence (P08183 whole entry): as the sequence (P08183 whole entry, the tested form may be a part) above

[9] = Cytotoxicity against MDCK2 cells assessed as cell growth inhibition after 72 hrs by MTT assay; assay type: cell-based, Canis lupus familiaris, MDCK-II; details: dog
[10] = target: T1, Broad substrate specificity ATP-binding cassette transporter ABCG2; assay: Inhibition of ABCG2 (unknown origin) ATPase activity expressed in baculovirus infected high five cell membranes by ascorbic acid/ammonia molybdate reaction-based colorimetric analysis; summary of the method: as §2
[11] = Therapeutic index, ratio of GI50 for ABCG2 over-expressing MDCK2 cells to IC50 for recombinant human GFP-fused ABCG2 expressed in MDCK2 cells; assay type: cell-based
[12] = Cytotoxicity against ABCG2 over-expressing MDCK2 cells assessed as cell growth inhibition after 72 hrs by MTT assay; assay type: ADME, cell-based, Canis lupus familiaris, MDCK-II; details: dog
MDCK-II [13] = assay: Potentiation of SN-38 induced cytotoxicity against MDCK2 cells at 0.01 to 5 uM after 72 hrs by MTT assay; assay type: functional, cell-based; details: Canis lupus familiaris
Summary of the method: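 Parental MDCK II cells were given SN-38 dilutions combined with different modulator concentrations, with viability read by MTT.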

MDCK-II [14] = assay: Cytotoxicity against ABCG2 over-expressing MDCK2 cells assessed as effect on cell proliferation at low concentration after 72 hrs in absence of DMSO and presence of 1% methanol by MTT assay; assay type: ADME, cell-based, Canis lupus familiaris; details: dog
Summary of the method: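 Modified MTT viability assay in ABCG2-overexpressing MDCK II cells, run without DMSO and with a constant 1% methanol.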

[15] = target: T1, Broad substrate specificity ATP-binding cassette transporter ABCG2; assay: Inhibition of human GFP-fused ABCG2 expressed in MDCK2 cells assessed as potentiation of SN-38 induced cytotoxicity by measuring cell viability at 1 uM after 72 hrs by MTT assay; assay type: cell-based
Summary of the method: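 Reversal MTT assay in ABCG2-overexpressing MDCK II cells: SN-38 dilutions were combined with different modulator concentrations. Parental MDCK II cells defined total inhibition, and overexpressing cells without modulator defined no inhibition. GI50 values were plotted against log modulator concentration to derive IC50.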

ABCG2 [16] = target: T2, ABCG2; assay: Activation of ABCG2 (unknown origin) ATPase activity expressed in baculovirus infected high five cell membranes assessed as protein Vmax at 35 uM by ascorbic acid/ammonia molybdate reaction-based colorimetric analysis relative to basal control; details: read-out: Vmax; summary of the method: as §2
ABCG2 [17] = target: T2, ABCG2; assay: Activation of ABCG2 (unknown origin) ATPase activity expressed in baculovirus infected high five cell membranes assessed as protein Vmax at 0.5 uM by ascorbic acid/ammonia molybdate reaction-based colorimetric analysis relative to basal control; details: read-out: Vmax; summary of the method: as §2
[18] = target: T1, Broad substrate specificity ATP-binding cassette transporter ABCG2; assay: Mixed type inhibition of recombinant human GFP-fused ABCG2 expressed in MDCK2 cells preincubated for 30 mins followed by varying levels of Hoechst 33342 addition measured immediately at 60 sec time interval for 120 mins by Cornish-Bowden plot analysis; assay type: cell-based; details: 2 h; summary of the method: as §3
[19] = target: T1, Broad substrate specificity ATP-binding cassette transporter ABCG2; assay: Non-competitive inhibition of recombinant human GFP-fused ABCG2 expressed in MDCK2 cells up to 100 nM preincubated for 30 mins followed by varying levels of Hoechst 33342 addition measured immediately at 60 sec time interval for 120 mins by Cornish-Bowden plot analysis; assay type: cell-based; details: 2 h; summary of the method: as §3
[20] = target: T1, Broad substrate specificity ATP-binding cassette transporter ABCG2; assay: Non-competitive inhibition of recombinant human GFP-fused ABCG2 expressed in MDCK2 cells up to 100 nM preincubated for 30 mins followed by varying levels of Hoechst 33342 addition measured immediately at 60 sec time interval for 120 mins by Hanes-Woolf plot analysis; assay type: cell-based; details: 2 h; summary of the method: as §3
[21] = target: T1, Broad substrate specificity ATP-binding cassette transporter ABCG2; assay: Ratio of IC50 for inhibition of human GFP-fused ABCG2 expressed in MDCK2 cells to EC50 for inhibition of human GFP-fused ABCG2 expressed in MDCK2 cells assessed as potentiation of SN-38 induced cytotoxicity by measuring cell viability; assay type: cell-based
[22] = target: T1, Broad substrate specificity ATP-binding cassette transporter ABCG2; assay: Non-competitive inhibition of recombinant human GFP-fused ABCG2 expressed in MDCK2 cells up to 100 nM preincubated for 30 mins followed by varying levels of Hoechst 33342 addition measured immediately at 60 sec time interval for 120 mins by Lineweaver-Burk plot analysis; assay type: cell-based; details: 2 h; summary of the method: as §3

EC50 [1] [µM]	Emax (ABCG2 [2]) [%]	Emax at 2 h (ABCG2 [3]) [%]	IC50 [4] [µM]	SMILES	GI50 at 72 h [9] [µM]	TI [11]	GI50 at 72 h [12] [µM]	Activity (MDCK-II [13])	Activity (MDCK-II [14])	inhibition (INH) [15]	also measured
0.07	137	80 to 110	0.742	COc1ccc(Nc2nc(-c3ccncc3)nc3ccccc23)cc1							inhibition at 1 h, 10 µM (ABCC1): 25%
0.042	132	80 to 110	0.558	COc1cccc(Nc2nc(-c3ccncc3)nc3ccccc23)c1							inhibition at 1 h, 10 µM (ABCB1): > 25%; inhibition (INH) [5]: Active; inhibition (INH) [6]: Active; inhibition (INH) [7]: Active; IC50 [8]: 5.43 µM
	152	80 to 110	0.488	FC(F)(F)c1ccc(Nc2nc(-c3ccncc3)nc3ccccc23)cc1	166	240	117				Ki [10]: 27 µM
1.8	154	80 to 110	0.0988	Cc1cc(Nc2ccc(O)c([N+](=O)[O-])c2)nc(-c2ccccc2)n1	57.5	496	49	inactive	Non-Toxic	Active	inhibition at 1 h, 10 µM (ABCC1): 25%
		80 to 110	0.216	FC(F)(F)c1cccc(Nc2nc(-c3ccncc3)nc3ccccc23)c1	12.3	58.3	12.6				Emax at 35 µM (ABCG2 [16]): 25%; Emax at 0.5 µM (ABCG2 [17]): 155%; Ki [10]: 28 µM; inhibition (INH) [18]: Active
0.35	151	80 to 110	0.108	N#Cc1cccc(Nc2nc(-c3cccnc3)nc3ccccc23)c1	90.7	697	75.3	inactive	Non-Toxic	Active	
0.009	164	80 to 110	0.0641	O=[N+]([O-])c1ccc(Nc2nc(-c3cccnc3)nc3ccccc23)cc1	74.1		73.3	inactive	Non-Toxic	Active	inhibition (INH) [19]: Active; inhibition (INH) [20]: Active; Ratio IC50/EC50 [21]: 3; inhibition (INH) [22]: Active
